The list is not random: actives were taken first. Their share in the collection is about 3.5%.
pPAFAH FP inh – pPAFAH (human) enzyme inhibition; inhibition, % at 3.39 µM; Q13093; actives 1.5% (n = 330,000); recombinant pPAFAH, FP-rhodamine probe fluorescence polarization; AID 463082;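 active = inhibition above the mean inhibition across the screen plus 3 SD, cut at about 25% in these data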;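 note: inhibitors block binding of the rhodamine activity-based probe so polarization drops; 0% = enzyme with DMSO and 100% = wells lacking pPAFAH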
PAFAH1B2 FP inh – blocks human PAF acetylhydrolase 1b catalytic subunit 2 | P68402 | recombinant PAFAH1B2, FP-rhodamine activity probe, fluorescence polarization | inhibition, % at 3.39 µM | actives 1.2% (n = 340,000) | AID 492953;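 active = inhibition above the mean of all tested compounds plus 3 SD, cut at about 24% in these data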;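 note: 0% = enzyme with DMSO and 100% = wells lacking PAFAH1B2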
Target sequence (P68402 whole entry, looked up): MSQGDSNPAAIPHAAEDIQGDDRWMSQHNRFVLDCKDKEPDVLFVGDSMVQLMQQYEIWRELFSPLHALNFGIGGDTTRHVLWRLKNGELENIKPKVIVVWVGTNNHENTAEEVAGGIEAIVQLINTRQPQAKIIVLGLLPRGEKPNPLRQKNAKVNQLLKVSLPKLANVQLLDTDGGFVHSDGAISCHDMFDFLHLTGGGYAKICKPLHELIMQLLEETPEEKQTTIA
PAFAH1B3 FP inh – PAFAH1B3 (human) inhibition. Q15102. recombinant PAFAH1B3, FP-rhodamine probe, fluorescence polarization. inhibition, % at 3.39 µM. actives 0.28% (n = 340,000);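 active = inhibition above the screen-wide average of all tested compounds plus 3 SD, cut at about 25% in these data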;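 note: 0% = enzyme with DMSO only and 100% = wells lacking PAFAH1B3 protein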
Target sequence (Q15102 whole entry, looked up): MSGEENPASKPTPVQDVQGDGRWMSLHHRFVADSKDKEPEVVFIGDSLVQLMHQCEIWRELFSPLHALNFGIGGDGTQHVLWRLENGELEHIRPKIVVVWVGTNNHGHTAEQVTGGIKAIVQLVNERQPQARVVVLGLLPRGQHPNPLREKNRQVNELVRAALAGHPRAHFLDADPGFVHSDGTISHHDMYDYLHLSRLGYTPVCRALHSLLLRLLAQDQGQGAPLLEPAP
PAFAH2 inh – inhibitors of human PAFAH2; AID 492956; actives 0.99% (n = 340,000); recombinant PAFAH2, FP-rhodamine activity probe, fluorescence polarization; Q99487; inhibition, % at 3.39 µM;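 active = inhibition above the mean over all tested compounds plus 3 SD, cut at about 30% in these data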;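 note: inhibitors block probe labeling of enzyme so polarization drops; 0% = enzyme with DMSO and 100% = wells lacking PAFAH2 protein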
PREPL inhibitor – human PREPL enzyme inhibition. Q4J6C6. recombinant PREPL, fluorescence polarization activity-based probe. inhibition, % at 5.96 µM. actives 0.68% (n = 320,000). AID 2751; in the data active = inhibition above about 43%;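 note: 0% = enzyme with DMSO and 100% = wells lacking enzyme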
Apaf1 inhib – blocks human Apaf-1 apoptosome activity; O14727; reconstituted apoptosome caspase-3 activity, DEVD-Rh110 fluorescence; inhibition, % at 20 µM; actives 0.71% (n = 330,000); active = inhibition of at least 40% at 20 µM;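 note: plate controls were DMSO wells for no effect and DEVD-CHO caspase inhibitor wells for full effect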
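Medium: Hepes buffer, pH 7.5 / System: biochemical Apaf-1 apoptosome reconstitution / Measured by: Rh110 fluorescence, excitation 480 nm, emission 540 nm / Times: compound with Apaf-1, dATP, procaspase-3 30 min, then 50 min reaction, room temperature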
Active calls of the source: *; nt = no result given.

SMILES | pPAFAH FP inh | PAFAH1B2 FP inh | PAFAH1B3 FP inh | PAFAH2 inh | PREPL inhibitor | Apaf1 inhib
CCCCN(C(=O)c1cccc(S(=O)(=O)N(C)c2ccc(C)cc2)c1)c1c(N)n(CC(C)C)c(=O)[nH]c1=O | nt | 6 | 2 | 5 | nt | nt
CC1CCCCC1NC(=O)COC(=O)c1ccccn1 (centres undefined) | -3 | 0 | 1 | -5 | -10 | -1
O=C(Nc1cc([N+](=O)[O-])ccc1O)c1cccc(NC(=O)c2ccco2)c1 | 16 | 6 | 6 | 7 | 15 | -12
CC1(C)CC2CC(C)(CN2S(=O)(=O)c2cccc(C(N)=O)c2)C1 (centres undefined) | 0 | 29* | 5 | -2 | 11 | 8
COc1cc(NC(=O)CSc2ncnc3sc4c(c23)CCCC4)c(C(=O)O)cc1OC | 26* | 6 | 10 | 21 | 8 | 6
CCC(=O)Nc1cc(C(=O)OCC(=O)c2ccc(Cl)cc2Cl)ccc1C | 4 | 7 | 11 | 17 | -8 | 11
COc1ccc(C(=O)OCC(=O)c2ccc3[nH]c(=O)[nH]c3c2)c(OC)c1OC | 3 | -4 | 12 | 3 | -12 | -9
CN(C)S(=O)(=O)c1ccc(NC(=O)COC(=O)C2CC3CCCC(C2)C3=O)cc1 (centres undefined) | 3 | 7 | 9 | 6 | 7 | -2
CC1CCN(S(=O)(=O)c2ccc(NC(=O)C3CCCCC3C(=O)O)cc2)CC1 (centres undefined) | nt | 6 | 3 | 6 | nt | nt
CCn1c(CNC(=O)c2ccco2)nnc1SCC(=O)Nc1cc(C(F)(F)F)ccc1Cl | 8 | 2 | 14 | 4 | -6 | -11
CCn1c(CNC(=O)c2ccc(Cl)cc2)nnc1SCC(=O)NC1=NCCS1 | 5 | 10 | 6 | 4 | -2 | -8
CCOc1c(Br)cc(C(=O)OCC(=O)N2CCc3ccccc3C2)cc1OC | 6 | 5 | 8 | 13 | -2 | 13
CCN1CCN(c2ccc(S(=O)(=O)N3CCCCC3)cc2NC(=O)COc2ccccc2)CC1 | 1 | -1 | -4 | 3 | 2 | 23
CS(=O)(=O)c1ccc(Cl)c(NC(=O)COC(=O)c2ccc(-n3cnnn3)cc2)c1 | -4 | 0 | 5 | 24 | -1 | -2
CC1(c2ccc3noc(-c4cccc(F)c4)c3c2)OCCO1 | 5 | 1 | 6 | -7 | 9 | 0
COc1ccc(N=Nc2ccc(O)c3ncccc23)cc1 | 31* | -3 | 8 | -4 | 17 | 0
CCCC1/C(=N/O)CC(c2ccccc2)NC1c1ccccc1 (centres undefined) | 27* | 5 | 2 | -1 | 1 | 7
COC(=O)[C@]1(C)N[C@H](c2ccc(-c3ccc(Cl)c(Cl)c3)c(OC)c2)[C@@H]2C(=O)N(C)C(=O)[C@@H]21 | 30* | 1 | 1 | 0 | 29 | 21
COc1ccccc1NC(=O)c1c([N+](=O)[O-])c(C(C)(C)C)nn1C | 31* | 1 | -3 | 5 | 13 | -4
COc1cccc(CNc2nc3ccccc3n2CCN2CCCCC2)c1 | 3 | 2 | 3 | 3 | 33 | -4
COc1ccc(CCn2c(-c3ccc(C(C)(C)C)cc3)n[nH]c2=S)cc1OC | 1 | 25* | 5 | 11 | -26 | 6
NS(=O)(=O)c1cccnc1Nc1cccc(Cl)c1Cl | 7 | 5 | 5 | 0 | -12 | 0
CCN(CC)c1ccc(NC2CC(=O)N(CCc3ccc(OC)cc3)C2=O)cc1 (centres undefined) | 28* | 3 | 9 | 5 | 15 | 7
COc1ccc2ccc3c(c2c1)N=CC1(O3)N(C)c2ccccc2C1(C)C (centres undefined) | 33* | 1 | 14 | 5 | 17 | 13
CC(OC(=O)c1ccc([N+](=O)[O-])s1)C(=O)Nc1ncc(Cl)cc1Cl (centres undefined) | 26* | 17 | 30* | 30* | 0 | 34
SMILES | pPAFAH FP inh | PAFAH1B2 FP inh | PAFAH1B3 FP inh | PAFAH2 inh | PREPL inhibitor | Apaf1 inhib
CN(C)c1ccc(S(=O)(=O)NCC(=O)OCC(=O)c2ccc[nH]2)cc1[N+](=O)[O-] | 9 | -2 | -2 | 3 | 14 | -1
O=C(c1ccc2c(=O)n(Cc3ccccc3)c(=S)[nH]c2c1)N1CCCC1 | 9 | 26* | 6 | 7 | -10 | 14
COc1ccc(N(C)S(=O)(=O)c2ccc3c(c2)NC(=O)CC(=O)N3)c(OC)c1 | -1 | 3 | 11 | -1 | 0 | -3
Cc1ccc(C)c(N2CCN(C(=O)c3ccc(Cn4c(=S)[nH]c5ccc(N6CCOCC6)cc5c4=O)cc3)CC2)c1 | 27* | -4 | 2 | 4 | 21 | 6
O=C(N/N=C/c1c(O)ccc2ccccc12)c1ccc(Br)o1 | 29* | 12 | 35* | 14 | 16 | 0
CC(=O)N(C)c1ccc(N=Cc2cc3c(cc2[N+](=O)[O-])OCO3)cc1 | 7 | 4 | 3 | 6 | 3 | 65*
CC(C)[C@H](NC(=O)[C@@H]1CSC2c3ccccc3C(=O)N21)C(=O)NC1CCCCC1 (some centres undefined) | 6 | 1 | 5 | 4 | 9 | -3
CSc1ccc(S(=O)(=O)NCCSC(C)(C)C)cc1 | 28* | 8 | -3 | 14 | 10 | 12
CCn1c(N2CCC(Cc3ccccc3)CC2)nc2c1c(=O)[nH]c(=O)n2C | 14 | 4 | 5 | 0 | 57* | 18
CSCCC(NS(=O)(=O)c1ccc(C)cc1)C(=O)N1CCN(C(C)=O)CC1 (centres undefined) | 1 | 3 | 0 | 4 | -3 | -2
Cc1ccc2[nH]c(=O)c(C3C(C#N)=C(N)Oc4c3ccc3cccnc43)cc2c1 (centres undefined) | 25* | 3 | 7 | 11 | 5 | 26
COc1ccc(/C=N/NC2=NS(=O)(=O)c3ccccc32)cc1OC(C)=O | -1 | 6 | 10 | 2 | 1 | 0
CS(=O)(=O)c1ccc(-c2sc3cc4c(cc3c2C(=O)NN2CCOCC2)OCO4)cc1 | -1 | 7 | 0 | 2 | 31 | 22
COc1ccc(S(=O)(=O)Nc2ccccc2C(=O)N2CCOCC2)cc1C | -5 | 2 | 1 | -11 | -15 | 0
O=C(O)C1=CC[C@@H](c2ccc(Cl)cc2)N(S(=O)(=O)c2ccc(Cl)cc2)[C@H]1c1ccc(Br)cc1 | 21 | 88* | 3 | -7 | 6 | 23
Cc1cc(/C=C2/SC(=O)NC2=O)c(C)n1-c1ccc(N2CCOCC2)cc1 | 10 | 0 | 2 | -3 | 7 | 1
O=C(COC(=O)c1c[nH]c(=O)[nH]c1=O)Nc1ccccc1Br | 2 | 8 | 11 | -3 | 21 | 6
CCOC(=O)c1c(N)sc(N)c1C(=O)OCC | 6 | 1 | -10 | 2 | -4 | 3
COc1ccccc1NC(=O)c1ccc(S(=O)(=O)N2CCC(C)CC2)cc1 | -1 | 10 | 16 | -5 | -5 | 9
